Test results reported in PubChem BioAssay AID623942 (The Scripps Research Institute Molecular Screening Center, 2012).
The source made the active and inactive calls.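 How the source made its calls: active means IC50 at or below 50 µM; inactive means IC50 above 50 µM.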

target: RecBCD enzyme subunit RecC (Escherichia coli (strain K12)) + RecBCD enzyme subunit RecB (Escherichia coli (strain K12)) (UniProt P07648+P08394); experiment: RecBCD helicase and Chi cutting inhibitors, dose response, counter-screen for AddAB inhibitor project, biochemical, radioactive gel readout (AID 623942); details: purified RecBCD, Chi cutting/unwinding
Sequence (P07648 whole entry, looked up): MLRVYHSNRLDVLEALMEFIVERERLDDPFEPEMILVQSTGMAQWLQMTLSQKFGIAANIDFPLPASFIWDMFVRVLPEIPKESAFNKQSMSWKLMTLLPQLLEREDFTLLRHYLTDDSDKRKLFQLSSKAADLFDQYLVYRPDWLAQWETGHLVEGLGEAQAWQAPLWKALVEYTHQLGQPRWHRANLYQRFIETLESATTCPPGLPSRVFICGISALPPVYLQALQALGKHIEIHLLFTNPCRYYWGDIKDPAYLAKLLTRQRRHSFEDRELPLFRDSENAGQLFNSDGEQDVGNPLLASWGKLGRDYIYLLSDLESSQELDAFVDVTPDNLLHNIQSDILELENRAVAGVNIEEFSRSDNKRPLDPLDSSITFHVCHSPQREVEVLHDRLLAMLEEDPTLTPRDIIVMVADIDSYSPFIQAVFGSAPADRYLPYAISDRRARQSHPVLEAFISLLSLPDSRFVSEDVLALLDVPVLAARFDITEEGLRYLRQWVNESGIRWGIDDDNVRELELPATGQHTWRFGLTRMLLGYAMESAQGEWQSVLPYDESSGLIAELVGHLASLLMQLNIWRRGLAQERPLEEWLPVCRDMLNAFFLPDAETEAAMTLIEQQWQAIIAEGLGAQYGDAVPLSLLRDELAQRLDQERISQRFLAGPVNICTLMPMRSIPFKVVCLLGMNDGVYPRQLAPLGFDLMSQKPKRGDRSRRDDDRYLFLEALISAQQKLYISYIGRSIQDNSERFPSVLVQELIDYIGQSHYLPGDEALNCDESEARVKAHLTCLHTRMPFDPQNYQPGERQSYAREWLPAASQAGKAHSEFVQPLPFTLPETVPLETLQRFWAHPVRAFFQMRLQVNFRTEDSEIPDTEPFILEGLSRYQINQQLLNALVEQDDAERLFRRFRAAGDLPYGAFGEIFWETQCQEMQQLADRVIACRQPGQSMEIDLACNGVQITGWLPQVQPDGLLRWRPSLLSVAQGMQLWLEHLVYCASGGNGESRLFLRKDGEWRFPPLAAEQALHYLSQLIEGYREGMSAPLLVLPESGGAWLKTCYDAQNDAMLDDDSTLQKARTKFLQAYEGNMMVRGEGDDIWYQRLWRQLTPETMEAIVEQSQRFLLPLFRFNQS
Sequence (P08394 whole entry, looked up): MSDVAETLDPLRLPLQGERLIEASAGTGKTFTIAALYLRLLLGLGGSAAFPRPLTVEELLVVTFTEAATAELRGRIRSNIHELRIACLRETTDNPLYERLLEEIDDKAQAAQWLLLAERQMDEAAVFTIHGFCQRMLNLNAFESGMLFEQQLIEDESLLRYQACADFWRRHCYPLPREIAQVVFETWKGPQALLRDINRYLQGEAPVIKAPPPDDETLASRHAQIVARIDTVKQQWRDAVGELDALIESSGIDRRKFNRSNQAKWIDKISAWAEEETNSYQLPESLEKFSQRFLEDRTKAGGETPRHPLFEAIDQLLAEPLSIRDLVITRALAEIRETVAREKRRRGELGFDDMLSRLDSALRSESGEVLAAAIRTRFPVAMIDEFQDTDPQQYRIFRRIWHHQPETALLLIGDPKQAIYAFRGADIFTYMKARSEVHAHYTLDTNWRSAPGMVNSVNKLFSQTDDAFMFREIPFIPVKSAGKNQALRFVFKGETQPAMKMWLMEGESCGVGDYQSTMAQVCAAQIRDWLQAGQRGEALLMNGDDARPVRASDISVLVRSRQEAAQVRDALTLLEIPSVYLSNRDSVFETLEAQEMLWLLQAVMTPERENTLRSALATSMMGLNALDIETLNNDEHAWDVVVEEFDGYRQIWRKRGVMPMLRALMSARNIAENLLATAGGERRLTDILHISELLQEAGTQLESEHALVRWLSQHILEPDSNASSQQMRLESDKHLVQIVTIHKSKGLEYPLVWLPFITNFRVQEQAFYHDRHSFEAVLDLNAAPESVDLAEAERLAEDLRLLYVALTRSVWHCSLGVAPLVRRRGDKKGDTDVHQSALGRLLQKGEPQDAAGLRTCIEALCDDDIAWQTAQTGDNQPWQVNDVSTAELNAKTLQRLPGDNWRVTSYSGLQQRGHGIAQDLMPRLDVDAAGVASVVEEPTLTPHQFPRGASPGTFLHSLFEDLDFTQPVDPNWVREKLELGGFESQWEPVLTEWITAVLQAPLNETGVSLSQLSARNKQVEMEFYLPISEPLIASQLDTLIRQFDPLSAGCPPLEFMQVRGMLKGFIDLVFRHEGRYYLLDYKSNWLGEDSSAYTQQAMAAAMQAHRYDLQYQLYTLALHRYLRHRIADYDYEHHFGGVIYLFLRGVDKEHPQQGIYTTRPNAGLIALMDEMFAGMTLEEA
Outline: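 Material: Purified Escherichia coli RecBCD helicase-nuclease complex | Amount: 0.15 nM RecBCD | Also added: 0.1 nM labeled Chi+F DNA plus 5 mM ATP | Compound dosing: Dilution series from 500 µM nominal top concentration | Timing: 1 min at 37 °C | Detection: Gel autoradiography of 32P-labeled DNA products | Benchmarks: DMSO control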

IC50 | Compound
10 µM | CCn1cc(C(=O)O)c(=O)c2cnc(N3CCN(C(=S)Nc4ccccc4C(F)(F)F)CC3)nc21
inactive | NC(=O)c1ccsc1NC(=O)COC(=O)c1ccc([N+](=O)[O-])o1
> 500 µM (inactive) | O=C(OCC(=O)c1cccs1)c1ccc([N+](=O)[O-])o1
0.6 µM | CCn1cc(C(=O)O)c(=O)c2cnc(N3CCN(C(=S)Nc4cccc(C(F)(F)F)c4)CC3)nc21
20 µM | CCn1cc(C(=O)O)c(=O)c2cc(F)c(N3CCN(C(=S)Nc4ccccc4C(F)(F)F)CC3)cc21
> 500 µM (inactive) | CC(=O)Nc1ccc2nc(NC(=O)c3ccc([N+](=O)[O-])o3)sc2c1
20 µM | N#Cc1c(NC(=O)c2ccc([N+](=O)[O-])o2)sc2c1CCC2
20 µM | O=C(Nc1cccc(NC(=O)c2ccccc2Cl)c1)c1ccc([N+](=O)[O-])o1
> 500 µM (inactive) | O=C(NCc1cccnc1)c1ccc([N+](=O)[O-])o1
0.6 µM | CCn1cc(C(=O)O)c(=O)c2cc(F)c(N3CCN(C(=S)Nc4cccc(C(F)(F)F)c4)CC3)cc21
> 500 µM (inactive) | C=CCn1c(Sc2ncc([N+](=O)[O-])s2)n[nH]c1=O
> 500 µM (inactive) | Cc1cccnc1NC(=O)c1ccc([N+](=O)[O-])o1
38 µM | Cc1ccc2nc(/C(C#N)=C\c3ccc([N+](=O)[O-])o3)[nH]c2c1
49 µM | O=C(Nc1ncccn1)c1ccc([N+](=O)[O-])o1
inactive | O=C(Nc1ccc(N2CCOCC2)cc1)c1ccc([N+](=O)[O-])o1
